Assay results as given in ChEMBL document CHEMBL5154920, “Ispinesib as an Effective Warhead for the Design of Autophagosome-Tethering Chimeras: Discovery of Potent Degraders of Nicotinamide Phosphoribosyltransferase (NAMPT)” (J Med Chem, 2022).
Active and inactive are the calls of the source. No cut-off for these calls is given here.

Columns and labels:
[1] = biological target: T1, Nicotinamide phosphoribosyltransferase (Homo sapiens, UniProt P43490); test: Inhibition of NAMPT (unknown origin) measured after 90 mins by measuring fluorescence intensity
Target sequence in this assay (P43490 whole entry): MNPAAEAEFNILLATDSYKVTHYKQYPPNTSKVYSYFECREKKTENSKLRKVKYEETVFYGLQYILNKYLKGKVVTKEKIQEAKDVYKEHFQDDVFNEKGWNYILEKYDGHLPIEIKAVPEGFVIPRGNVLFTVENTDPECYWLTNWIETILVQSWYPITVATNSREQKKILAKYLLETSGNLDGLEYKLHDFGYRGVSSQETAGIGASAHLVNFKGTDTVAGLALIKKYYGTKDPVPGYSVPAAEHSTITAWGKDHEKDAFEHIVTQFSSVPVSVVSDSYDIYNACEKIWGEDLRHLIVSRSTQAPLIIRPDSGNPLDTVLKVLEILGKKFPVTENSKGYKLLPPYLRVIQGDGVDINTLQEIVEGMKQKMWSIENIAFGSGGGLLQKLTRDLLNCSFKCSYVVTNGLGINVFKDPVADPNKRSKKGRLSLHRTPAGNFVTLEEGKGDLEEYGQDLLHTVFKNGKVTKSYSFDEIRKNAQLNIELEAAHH

[2] = biological target: T2, LC3/Nicotinamide phosphoribosyltransferase (Homo sapiens) (UniProt P43490+Q9BXW4+Q9GZQ8+Q9H492); test: Autophagosome tethering activity at NAMPT overexpressing human A2780 cells assessed as lysosome-mediated degradation of NAMPT at 0.1 uM incubated for 48 hrs; type: cell-based
How it was run: (§1)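 A2780 cells were exposed to compound for 48 h. The medium was then removed and the cells washed three times with PBS and lysed on ice in RIPA buffer for 30 min. Lysates were centrifuged at 1.2 × 10^5 g, 4 °C, for 15 min. Protein was quantified by BCA and denatured at 100 °C. Blots were blocked in 5% BSA/TBST for 2 h, probed with primary antibody at 4 °C overnight and secondary for 1 h, and NAMPT was read on Odyssey.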

[3] = biological target: T2, LC3/Nicotinamide phosphoribosyltransferase (Homo sapiens); test: Autophagosome tethering activity at NAMPT overexpressing human A2780 cells assessed as lysosome-mediated degradation of NAMPT at 3 uM incubated for 48 hrs; type: cell-based; how it was run: as §1
HeLa = test: Drug localization in human HeLa cells by measuring colocalization with lysosome probe treated for 2 hrs by confocal microscopy; type: functional, cell-based
How it was run: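 HeLa cells were treated with the green fluorescent probe for 2 h, then stained with a red lysosome probe for another 1.5 h. Colocalization was imaged by confocal microscopy.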

[4] = biological target: T3, Microtubule-associated protein 1 light chain 3 beta (Homo sapiens, UniProt Q9GZQ8); test: Binding affinity to human recombinant LC3B assessed as dissociation constant incubated for 30 mins by fluorescence anisotropy assay
How it was run: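 Fluorescence anisotropy used fluorescein-labeled ispinesib as the tracer, diluted to 50 nM in HEPES buffer, final 25 nM. A twofold serial dilution of LC3 protein in HEPES buffer was added. KD was derived from anisotropy. Measurements were done in triplicate and given as mean ± standard deviation.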

[5] = Inhibition of kinesin spindle protein (unknown origin); design: species or system Homo sapiens
[6] = biological target: T3, Microtubule-associated protein 1 light chain 3 beta; test: Binding affinity to human recombinant LC3B assessed as dissociation constant by isothermal titration calorimetry
How it was run: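 Reverse titration of recombinant LC3B (1500 μM in syringe) into a cell holding 100 μM ligand, in 20 mM HEPES-HCl pH 7.3, 100 mM NaCl, 1% DMSO, at 25 °C. Injections were spaced 120 s apart so the signal returned to baseline. Thermodynamic parameters and KD came from the titration isotherm.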

A2780 [7] = test: Cytotoxicity against human A2780 cells; type: functional, cell-based
A2780 [8] = test: Antiproliferative activity against human A2780 cells overexpressing NAMPT assessed as cell growth inhibition incubated for 72 hrs; type: functional, cell-based; conditions: A2780, 72 h
[9] = biological target: T3, Microtubule-associated protein 1 light chain 3 beta; test: Binding affinity to LC3B (unknown origin) assessed as dissociation constant by surface plasmon resonance analysis
A2780 [10] = test: Binding affinity to KSP in human A2780 cell lysate incubated at 51 to 63 degree Celsius for 4 hrs by Western blotting based CETSA method; type: subcellular
How it was run: (§2)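 CETSA: A2780 cells were seeded at × 107/well and incubated overnight at 37 °C, 5% CO2. Compound was added at the indicated concentration for 4 h. Cells were collected and lysed by three 5-min liquid-nitrogen freeze cycles, then centrifuged at 1.2 × 10^5 g, 4 °C, for 15 min. Supernatants were denatured at 100 °C and protein level was detected by SDS-PAGE.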

[11] = Stability of compound in 1640 culture medium measured up to 72 hrs by HPLC analysis; type: physicochemical
MDA-MB-231 = test: Antiproliferative activity against human MDA-MB-231 cells overexpressing NAMPT assessed as cell growth inhibition incubated for 72 hrs; type: functional, cell-based
HCT-116 = test: Antiproliferative activity against human HCT-116 cells expressing NAMPT assessed as cell growth inhibition incubated for 72 hrs; type: functional, cell-based
[12] = biological target: T1, Nicotinamide phosphoribosyltransferase; test: Binding affinity to NAMPT in human A2780 cell lysate assessed as thermal stability incubated at 51 to 63 degree Celsius for 4 hrs by Western blotting based CETSA method; type: subcellular; how it was run: as §2
Target sequence in this assay (P43490 whole entry, looked up): as the sequence (P43490 whole entry) above

SMILES | IC50 [1] [nM] | Activity [2] [%] | Activity [3] [%] | other results
Cc1ccc(C(=O)N(CCCNC(=O)CCOCCN2CCN(S(=O)(=O)c3ccc(NC(=S)NCc4cccnc4)cc3)CC2)[C@@H](c2nc3cc(Cl)ccc3c(=O)n2Cc2ccccc2)C(C)C)cc1 | 10 | 1 | 86 | 
Cc1ccc(C(=O)N(CCCNC(=O)CCOCCOCCOCCN2CCN(S(=O)(=O)c3ccc(NC(=S)NCc4cccnc4)cc3)CC2)[C@@H](c2nc3cc(Cl)ccc3c(=O)n2Cc2ccccc2)C(C)C)cc1 | 10 | 76 | 91 | 
Cc1ccc(C(=O)N(CCCNC(=S)Nc2ccc3c(c2)C(=O)OC32c3ccc(O)cc3Oc3cc(O)ccc32)[C@@H](c2nc3cc(Cl)ccc3c(=O)n2Cc2ccccc2)C(C)C)cc1 |  |  |  | Activity (HeLa): Active; Kd [4]: 175 nM
Cc1ccc(C(=O)N(CCCN)[C@H](c2nc3cc(Cl)ccc3c(=O)n2Cc2ccccc2)C(C)C)cc1 |  |  |  | IC50 [5]: 0.5 nM; Kd [6]: 11.8 µM; Activity (A2780 [7]): Active
O=S(=O)(c1ccc(NC(=S)NCc2cccnc2)cc1)N1CCNCC1 |  |  |  | IC50 (A2780 [8]): 490 nM
Cc1ccc(C(=O)N(CCCNC(=O)CCCCCCN2CCN(S(=O)(=O)c3ccc(NC(=S)NCc4cccnc4)cc3)CC2)[C@@H](c2nc3cc(Cl)ccc3c(=O)n2Cc2ccccc2)C(C)C)cc1 | 15 | 9 | 86 | 

Continued, in another order:

IC50 [1] [nM] | Activity [2] [%] | Activity [3] [%] | SMILES | other results
34 | 85 | 92 | Cc1ccc(C(=O)N(CCCNC(=O)CCCCCCCCCN2CCN(S(=O)(=O)c3ccc(NC(=S)NCc4cccnc4)cc3)CC2)[C@@H](c2nc3cc(Cl)ccc3c(=O)n2Cc2ccccc2)C(C)C)cc1 | 
19 | 1 | 83 | Cc1ccc(C(=O)N(CCCNC(=O)CCCCCCCN2CCN(S(=O)(=O)c3ccc(NC(=S)NCc4cccnc4)cc3)CC2)[C@@H](c2nc3cc(Cl)ccc3c(=O)n2Cc2ccccc2)C(C)C)cc1 | 
13 | 33 | 93 | Cc1ccc(C(=O)N(CCCNC(=O)CCCCCCCCCCN2CCN(S(=O)(=O)c3ccc(NC(=S)NCc4cccnc4)cc3)CC2)[C@@H](c2nc3cc(Cl)ccc3c(=O)n2Cc2ccccc2)C(C)C)cc1 | 
23 | 90 | 91 | Cc1ccc(C(=O)N(CCCNC(=O)CCCCCCCCN2CCN(S(=O)(=O)c3ccc(NC(=S)NCc4cccnc4)cc3)CC2)[C@@H](c2nc3cc(Cl)ccc3c(=O)n2Cc2ccccc2)C(C)C)cc1 | Kd [9]: 933 nM; IC50 (A2780 [8]): 46 nM; Activity (A2780 [10]): Active; Stability [11]: Stable; Activity (MDA-MB-231): Active; Activity (HCT-116): Active; Activity [12]: Active
